Article PMC3981972 (Molecular cancer therapeutics, 2014)

How the values were obtained:
[1] = Mouse plasma clearance of fluorescent probes after intravenous injection; assay type: in vivo; conditions: 75 nmol i.v., biexponential fit
Procedure, shortened: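 Nude mice (6–8 weeks) with HT-1080 tumours in dorsal skin window chambers, under 1–2% isoflurane. Vessels labelled with Angiosense-750 or Pacific Blue–dextran. 75 nmol probe in 1:1 dimethylacetamide:solutol plus PBS, sonicated, given by tail-vein catheter during time-lapse intravital imaging (scans every 10 s). Plasma signal taken from intravascular regions of interest and fitted to biexponential decay.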

[2] = test system: tumor blood vessels of HT-1080 xenografts; conditions: previous observations; cited from earlier work
HT1080 cells = experiment: Live cell imaging of subcellular uptake and wash-out kinetics; assay type: cell-based
Procedure, shortened: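 HT1080 cells grown in DMEM with non-essential amino acids, 10% FBS and 1% penicillin-streptomycin, then imaged live in glass coverslip-bottom dishes on an inverted deconvolution microscope (40x objective, 37°C, 5% CO2). Prewarmed fluorescent probe was added to 1 μM, with images every second. Cells were then washed twice into drug-free medium. Nuclear and nucleolar regions of interest were fitted to uptake and clearance curves.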

[3] = Plasma protein binding by rapid equilibrium dialysis; assay type: in vitro ADME; conditions: 10 μM in mouse serum, 37°C, 4 hours
Procedure, shortened: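 Probe equilibrated in mouse serum against PBS on a shaker. Both compartments then adjusted with plasma or PBS to a 50:50 PBS:plasma final matrix to even out fluorescence effects. Fluorescence read on a plate reader to give the bound fraction.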

Cc1cc(C)n2c1C=C1C=CC(CCC(=O)N3CCN(C(=O)c4cc(Cc5n[nH]c(=O)c6ccccc56)ccc4F)CC3)=[N+]1[B-]2(F)F [olaparib-BODIPY FL]
Mouse plasma clearance t1/2,alpha [1]: 5.16 min | Mouse plasma clearance t1/2,beta [1]: 85.7 min | C0 ([1]; read-out: Mouse plasma clearance C0): 7 µM | Vascular permeability in tumor vessels versus mouse ear vessels [2]: the same in tumor vessels and mouse ear vessels | Washing time to remove non-specific ER staining (HT1080 cells; HT1080 cells after 1 μM incubation, washed with fresh media): Within five minutes | Cellular uptake half-life (HT1080 cells; HT1080 cells, 1 μM): 1.18 min | Mouse plasma protein binding [3]: 99.23% (+/− 0.11%)
